# Screens (PubChem BioAssay)
# CHRM4 antagonist: CHRM4 antagonism in calcium assay | P08173 | CHO-hM4 cells, ACh EC80, Fluo-8 calcium fluorescence | inhibition, % at 3 µM | 360,000 compounds, 0.73% hits | AID 624125;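 active means inhibition above its plate's cutoff, the mean inhibition of sample wells plus 3 SD, cut at about 27% in these data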;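 further: 0% = acetylcholine EC80 with DMSO and 100% = DMSO without agonist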
# CHRM4 agonist: CHRM4 agonism in calcium assay | activation, % at 3 µM | 360,000 compounds, 0.14% hits | CHO-K1 hM4/Gqi5, Fluo-8 calcium fluorescence; vehicle 0%, full acetylcholine response 100% | AID 624127;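 active means activation above the run mean over all test wells plus 3 SD, cut at about 32% in these data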;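 further: peak over basal fluorescence ratio per well then scaled between controls; 0% = DMSO wells and 100% = acetylcholine at EC100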
# CHRM5 antagonist: antagonists of human muscarinic M5 receptor (CHRM5); inhibition, % at 3 µM; P08912; CHO-hM5 cells, Fluo-8 calcium fluorescence, ACh EC80; 360,000 compounds, 0.59% hits;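 active means inhibition above a per-plate cutoff, the mean of that plate's test compounds plus 3 SD, cut at about 27% in these data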;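 further: 0% = acetylcholine EC80 with DMSO and 100% = DMSO without agonist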
# Target sequence (P08912 whole entry, looked up): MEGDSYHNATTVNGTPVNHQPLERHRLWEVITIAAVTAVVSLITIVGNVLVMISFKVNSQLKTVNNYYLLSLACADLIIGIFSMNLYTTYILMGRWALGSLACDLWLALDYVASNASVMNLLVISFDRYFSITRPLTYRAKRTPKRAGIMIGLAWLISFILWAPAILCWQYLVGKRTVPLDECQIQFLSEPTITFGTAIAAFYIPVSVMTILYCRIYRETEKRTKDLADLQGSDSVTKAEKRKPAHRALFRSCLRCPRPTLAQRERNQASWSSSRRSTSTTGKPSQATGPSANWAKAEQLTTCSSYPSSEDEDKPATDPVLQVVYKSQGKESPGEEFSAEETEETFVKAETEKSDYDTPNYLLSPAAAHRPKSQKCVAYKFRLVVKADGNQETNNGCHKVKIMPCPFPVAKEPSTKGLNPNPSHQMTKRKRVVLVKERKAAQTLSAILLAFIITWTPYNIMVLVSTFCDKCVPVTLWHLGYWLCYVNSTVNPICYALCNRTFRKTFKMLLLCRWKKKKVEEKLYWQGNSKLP
# CHRM4 PAM: positive allosteric modulators of human muscarinic M4 receptor; activation, % at 3 µM; 360,000 compounds, 0.4% hits; CHO-K1 hM4/Gqi5, Fluo-8 calcium fluorescence, ACh EC20; 0% = ACh EC20, 100% = maximal ACh; P08173;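 active means activation above its plate's cutoff, the mean activation of sample wells plus 3 SD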
# M5 PAM: potentiates acetylcholine response at human M5 receptor; 360,000 compounds, 0.3% hits; AID 624038; CHO-K1 hM5, Fluo-8 calcium, ACh EC20 PAM; 0% = ACh EC20, 100% = ACh EC100; activation, % at 3 µM; P08912;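 active means activation above the run cutoff, the mean activation of all test compounds plus 3 SD, cut at about 18% in these data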
#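 System: CHO-K1 hM5 cells. Reagent: acetylcholine, EC20 level. Compound dosing: single dose, 3 µM nominal final test concentration. Timing: Post-acetylcholine fluorescence recording 140 s. Detection: Fluo-8 calcium fluorescence. Read-out: % activation, ACh-normalized. Benchmarks: ACh EC20 and EC100 wells. Repeats: singlicate, one well per test compound.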
# M5 ag: CHRM5 agonism in calcium assay; CHO-K1 hM5 cells, Fluo-8 calcium fluorescence; 0% DMSO wells, 100% maximal acetylcholine response; activation, % at 3 µM; AID 624037; 360,000 compounds, 0.19% hits; P08912;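 active means activation above the run's mean over test compounds plus 3 SD, cut at about 23% in these data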;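 further: signal is peak over basal fluorescence ratio across the kinetic read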
# * marks the source's active call; other numbers are inactive results. This is a sample that favours compounds with a hit; in the whole collection about 1.9% have one here.
SMILES,CHRM4 antagonist,CHRM4 agonist,CHRM5 antagonist,CHRM4 PAM,M5 PAM,M5 ag
OC1(c2cccs2)CN(c2ccc(Cl)cc2)C2=[N+]1CCCC2 (stereo unspecified),30.0*,1.2,28.6*,-23.7,-32.0,-18.4
OC[C@@H]1CN(Cc2ccccc2)C[C@H](n2ccc3c(N4CCCC4)ncnc32)O1,-2.0,2.3,15.0,1.6,2.1,2.5
O=C(Nc1c2c(nn1-c1ccc(F)cc1)CS(=O)(=O)C2)c1ccc(Br)o1,-13.4,-0.5,16.7,-9.1,-5.2,-5.1
COc1ccc(CCn2c(NN=C3CCCCC3)nc3c2c(=O)[nH]c(=O)n3C)cc1,2.4,-0.1,6.0,13.8*,5.4,1.5
COc1cc(/C=C2/SC(=S)NC2=O)ccc1OS(=O)(=O)c1ccc(C)cc1,11.4,9.8,36.2*,-12.8,-17.3,4.8
Cc1cccc(OCC(=O)Oc2ccc(Cl)cc2)c1,-3.4,2.5,2.2,9.1,4.3,0.1
CC(C)CN1C(=O)N(c2ccc(Cl)cc2)C(C)(O)CC1(C)C (stereo unspecified),-0.3,-0.5,12.4,-1.5,-5.4,-5.3
O=C(CN1CCC(NC(=O)C2CCCCC2)CC1)NCc1ccco1,-17.9,0.4,-10.3,3.5,-2.0,-3.5
COc1ccc(C(CNC(=O)c2cc3ccccc3cc2OC)N2CCCC2)cc1 (stereo unspecified),-12.8,8.9,-1.8,27.4,20.1*,-1.4
CC1=CC2=NC(=O)/C(=C/c3coc4ccc(Cl)cc4c3=O)C(=N)N2O1,23.3,44.9*,40.5*,-13.8,-29.2,83.1*
O=C(COc1ccccc1)NC1CCCCC1,-0.1,0.7,3.2,9.5,-2.8,-1.4
Cc1cc(C)c(C#N)c(SCC(=O)c2ccccc2)n1,-4.2,2.8,8.2,26.0*,-7.1,-7.2
COc1ccc(C2=CC(=O)C[C@H](c3ccc(Cl)cc3)C2)cc1,-9.2,0.3,12.5,0.8,-7.8,-6.3
Cc1cc2ccccc2n1CCNC(=O)c1ccc(Br)o1,-4.0,2.4,27.1*,-7.8,-11.1,-0.3
CN(C)CCCN(C(=O)c1cc(Cl)sc1Cl)c1nc2cc3c(cc2s1)OCO3,62.5*,4.6,42.2*,-15.7,-17.9,-8.8
Cc1cc(=O)[nH]c(SCC(=O)c2ccccc2)c1C#N,-10.6,2.1,-4.8,34.3*,6.3,3.0
COc1cccc(-c2nc(C#N)c(N3CCN(C(=O)c4ccco4)CC3)o2)c1,2.7,0.6,-8.1,21.6*,4.9,-3.0
COc1ccc(Cl)cc1Nc1nc2ccc(C)cc2n2cnnc12,5.8,0.3,12.3,-1.9,-2.7,-4.0
NS(=O)(=O)c1ccc(S(=O)(=O)NCCc2ccccc2)cc1,11.9,0.9,-2.6,-6.7,-0.5,-1.5
COc1cc(OC)cc(OC(=O)C2CCN(S(=O)(=O)c3ccc(OC)c(OC)c3)CC2)c1,-19.0,1.1,6.1,3.2,3.7,-2.1
Cc1noc(C)c1COc1ccc(C(=O)NCCc2ccccn2)cc1,-15.0,5.3,1.7,29.0*,9.1,-1.8
O=C1C=C(OCCF)CC(c2cccc([N+](=O)[O-])c2)O1 (stereo unspecified),1.5,1.9,-10.7,2.4,6.6,0.9
COC(=O)c1ccc(NC(=O)CNC(=O)c2sc3ccccc3c2Cl)cc1,-1.4,0.3,10.6,22.5*,-7.6,0.8
CCN(CCCNC(=O)CCn1c(=S)[nH]c2cc3c(cc2c1=O)OCO3)c1cccc(C)c1,1.1,-0.3,20.9,-2.5,-7.1,-1.8
CN(C)CCN1CCN(C2CN(Cc3cn(Cc4ccc(Cl)cc4)nn3)S(=O)(=O)C2)CC1 (stereo unspecified),-6.7,0.9,1.8,4.7,-0.1,-0.3
SMILES,CHRM4 antagonist,CHRM4 agonist,CHRM5 antagonist,CHRM4 PAM,M5 PAM,M5 ag
CCN(Cc1ccccc1)C(=O)C1CCN(C(=O)Nc2ccccc2)CC1,3.4,1.9,18.3,1.8,-6.5,-0.7
COC(=O)[C@@]1(Cc2ccc(OC)cc2)[C@H]2c3cc(C(=O)N4CCCC4)n(Cc4cc(C)n(C)n4)c3C[C@H]2CN1C(=O)c1ccccc1,1.6,5.9,-7.8,8.6,9.2,7.0
CCN(Cc1ccncc1)C(=S)Nc1ccccc1,-11.8,1.4,0.5,7.0,-6.9,-2.0
CCC(=O)N1CCN(C(=O)c2ccccc2)CC1,74.5*,0.4,-2.3,-16.2,-10.1,0.5
COc1ccc(Cn2cc(CN3CC(N4CCSCC4)CS3(=O)=O)nn2)cc1 (stereo unspecified),-13.5,1.1,-6.6,4.9,-0.2,2.7
Cc1ccc2occ(/C=N/NC(=O)c3ccncc3)c(=O)c2c1,3.4,2.1,9.6,19.8*,-0.4,-1.9
CC(C)C[C@H]1CNC(=S)N1CC1CCN(CCCC2CCCCC2)CC1,55.1*,1.3,15.2,-15.0,-18.9,-3.1
COc1cccc2c1C(=O)c1c(O)c3c(c(O)c1C2=O)CC(O)(C(=O)CO)CC3OC1CC(N(C)C)C(O)C(C)O1 (stereo unspecified),7.5,13.4,35.0*,-2.6,-32.2,55.5*
CC(C)N(Cc1ccccc1)C(=O)CN1C(=O)NC2(CCCCCC2)C1=O,-1.4,0.2,4.5,0.7,3.0,4.2
CCCCS(=O)(=O)/C=C\C1C2C=CC(C2)C1S(=O)(=O)CCCC (stereo unspecified),0.3,0.4,-1.9,10.2,0.9,-2.4
COCc1cccc(-c2csc(C(C)(O)c3ccc(OC)cc3)n2)c1 (stereo unspecified),5.0,5.6,4.8,-6.1,-5.1,1.1
COC(=O)[C@@]12C[C@@H](CC(=O)NCc3ccc(OC)c(OC)c3)C(=O)N(Cc3ccccc3)C1=CCC(C)(C)C2,-7.7,7.4,-6.9,0.9,-2.8,4.5
C[N+]1(C)CCC(=C(c2ccccc2)c2ccccc2)CC1,99.5*,0.1,98.7*,-16.6,-18.8,-1.9
COC1CCN(C(=O)c2ccc3oc(C(C)C)nc3c2)CC1,0.7,2.4,5.8,2.0,6.4,-1.1
CCOc1ccc(NC(C(=O)Nc2cccc(C(C)=O)c2)c2ccccc2)cc1 (stereo unspecified),-1.5,2.8,3.6,-6.0,-3.3,-3.6
O=C(c1ccco1)N1CCN(Cc2nnc(-c3ccccc3)o2)CC1,-3.3,0.9,-10.9,8.8,0.5,-0.5
Cc1cc(O)ccc1-c1cc(C(=O)NCc2ccc(F)cc2)[nH]n1,-24.2,15.2,-11.8,2.3,-2.7,33.5*
O=C(N[C@H]1c2ccccc2C[C@H]1O)[C@H]1O[C@@H](n2ccc(=O)[nH]c2=O)[C@H](O)[C@@H]1O,-2.6,0.7,-4.1,6.0,7.5,1.6
O=C(C[n+]1ccc(C(=O)c2ccccc2)cc1)Nc1cccc([N+](=O)[O-])c1,-0.2,0.2,5.1,0.2,-5.7,-4.6
COc1cccc(CN(C)C(=O)c2cc(COc3ccc4ncccc4c3)on2)c1,33.7*,23.9,40.2*,-20.5,-34.9,4.2
